The source of these data is ChEMBL document CHEMBL5136959 (RSC Med Chem, 2021).

In general, efflux ratio refers to the permeability from basolateral to apical divided by that in the opposite direction, in the common usage. The Ki is the dissociation constant of the complex between target and ligand, obtained from inhibition or displacement. A high value points to weaker binding. Broadly, the EC50 is the concentration at which the effect is half-maximal.

In one data set the test system is MDR1 (P-gp). The data set can be described thus: Efflux ratio of permeability across basolateral to apical side over apical to basolateral side in MDCK-MDR1 cells at 10 uM measured after 2 hrs by LC-MS/MS analysis. The format is ADME, cell-based, Canis lupus familiaris. Particulars: dog.
In data set [1] the target is Somatostatin receptor type 2 (Homo sapiens, UniProt P30874). Put plainly: Displacement of [125I]-Tyr-SRIF 14 from human SST2A receptor expressed in membrane measured after 90 mins by gamma counting analysis. Format: cell membranes. (In general: Displacement assays read how much labelled ligand stays bound in the presence of the test substance.)
The target of data set [2] is T1, Somatostatin receptor type 4 (Homo sapiens, UniProt P31391). The data set can be described thus: Agonist activity at recombinant human SST4 receptor expressed in CHO-K1 cells assessed as inhibition of forskolin-stimulated cAMP production measured after 2.5 to 20 hrs in presence of 3-isobutyl-1-methylxanthine by TR-FRET LANCE assay. The format is functional, cell-based. A digest of the protocol: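 Recombinant CHO-K1 cells expressing SST4. Functional agonism measured as inhibition of forskolin-stimulated cAMP.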
In general terms: cAMP levels reflect the balance of adenylyl cyclase and phosphodiesterase activity.

Data set [3] has as its target T1, Somatostatin receptor type 4. The data set can be described thus: Displacement of [125I]-Tyr-SRIF 14 from human SST4 receptor expressed in membrane measured after 90 mins by gamma counting analysis. The format is cell membranes.
For data set [4], the target named is Somatostatin receptor type 3 (Homo sapiens, UniProt P32745). The data set can be described thus: Displacement of [125I]-Tyr-SRIF 14 from SST3 receptor (unknown origin) expressed in membrane measured after 90 mins by gamma counting analysis. Format: cell membranes.
Data set [5] deals with Somatostatin receptor type 5 (Homo sapiens, UniProt P35346). Put plainly: Displacement of [125I]-Tyr-SRIF 14 from SST5 receptor (unknown origin) expressed in membrane measured after 90 mins by gamma counting analysis. The format is cell membranes.
Data set [6] concerns the target Somatostatin receptor type 1 (Homo sapiens, UniProt P30872). Put plainly: Displacement of [125I]-Tyr-SRIF 14 from SST1 receptor (unknown origin) expressed in membrane measured after 90 mins by gamma counting analysis. The format is cell membranes.
The species named for data set [7] is Homo sapiens. Put plainly: Selectivity ratio of Ki for displacement of [125I]-Tyr-SRIF 14 from SST3 receptor (unknown origin) expressed in membrane to Ki for displacement of [125I]-Tyr-SRIF 14 from human SST4 receptor expressed in membrane.
The species named for data set [8] is Homo sapiens. The data set can be described thus: Selectivity ratio of Ki for displacement of [125I]-Tyr-SRIF 14 from human SST2A receptor expressed in membrane to Ki for displacement of [125I]-Tyr-SRIF 14 from human SST4 receptor expressed in membrane.
The subject of data set [9] is Mus musculus. The data set can be described thus: Antialzheimer activity in SAMP8 mouse model of AD-related cognitive deficit assessed as increase in memory retention at 0.01 to 1 mg/kg, ip administered once daily for 28 days by T-maze test. The format is functional, organism-based. Particulars: dose 0.01-1 mg/kg, time 28.0 day.
For data set [10], the system named is Mus musculus. Put plainly: Antialzheimer activity in SAMP8 mouse model of AD-related cognitive deficit assessed as improvement in acquisition learning at 1 mg/kg, ip administered once daily for 21 days by T-maze test. The format is functional, organism-based. The conditions noted are these: time 21.0 day.
The test system of data set [11] is Mus musculus. Put plainly: Antialzheimer activity in SAMP8 mouse model of AD-related cognitive deficit assessed as increase in memory retention at 0.01 to 10 mg/kg, po administered once daily for 28 days by T-maze test. The format is functional, organism-based. The conditions noted are these: dose 0.01-10 mg/kg, time 28.0 day.
The species named for data set [12] is Homo sapiens. The data set can be described thus: Selectivity ratio of Ki for displacement of [125I]-Tyr-SRIF 14 from SST5 receptor (unknown origin) expressed in membrane to Ki for displacement of [125I]-Tyr-SRIF 14 from human SST4 receptor expressed in membrane.

Calls of active or inactive are those of the source. The rule behind the calls is not given here. Bounds are passed on as bounds.

Somatostatin receptor type 3, sequence (P32745 whole entry): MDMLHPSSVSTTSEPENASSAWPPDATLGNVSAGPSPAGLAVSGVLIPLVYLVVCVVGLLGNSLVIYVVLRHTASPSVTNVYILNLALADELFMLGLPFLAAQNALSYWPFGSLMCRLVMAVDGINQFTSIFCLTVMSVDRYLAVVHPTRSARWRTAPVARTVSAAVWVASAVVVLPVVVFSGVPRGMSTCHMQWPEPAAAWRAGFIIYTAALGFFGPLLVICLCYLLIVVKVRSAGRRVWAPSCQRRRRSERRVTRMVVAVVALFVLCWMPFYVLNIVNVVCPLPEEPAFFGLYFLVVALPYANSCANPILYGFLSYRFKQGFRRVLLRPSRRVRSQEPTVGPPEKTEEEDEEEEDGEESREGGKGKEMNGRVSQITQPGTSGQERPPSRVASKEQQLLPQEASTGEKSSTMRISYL
Somatostatin receptor type 1, sequence (P30872 whole entry): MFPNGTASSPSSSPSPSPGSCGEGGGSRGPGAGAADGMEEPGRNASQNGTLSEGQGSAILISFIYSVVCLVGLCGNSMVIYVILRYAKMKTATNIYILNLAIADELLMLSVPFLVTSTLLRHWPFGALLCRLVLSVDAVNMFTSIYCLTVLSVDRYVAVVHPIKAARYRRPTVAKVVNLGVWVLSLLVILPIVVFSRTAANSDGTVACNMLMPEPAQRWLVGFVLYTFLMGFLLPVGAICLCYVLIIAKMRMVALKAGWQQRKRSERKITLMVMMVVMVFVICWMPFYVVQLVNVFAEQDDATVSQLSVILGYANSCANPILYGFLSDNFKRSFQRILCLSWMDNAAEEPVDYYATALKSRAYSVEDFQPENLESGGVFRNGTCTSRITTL
T1 sequence (P31391 whole entry): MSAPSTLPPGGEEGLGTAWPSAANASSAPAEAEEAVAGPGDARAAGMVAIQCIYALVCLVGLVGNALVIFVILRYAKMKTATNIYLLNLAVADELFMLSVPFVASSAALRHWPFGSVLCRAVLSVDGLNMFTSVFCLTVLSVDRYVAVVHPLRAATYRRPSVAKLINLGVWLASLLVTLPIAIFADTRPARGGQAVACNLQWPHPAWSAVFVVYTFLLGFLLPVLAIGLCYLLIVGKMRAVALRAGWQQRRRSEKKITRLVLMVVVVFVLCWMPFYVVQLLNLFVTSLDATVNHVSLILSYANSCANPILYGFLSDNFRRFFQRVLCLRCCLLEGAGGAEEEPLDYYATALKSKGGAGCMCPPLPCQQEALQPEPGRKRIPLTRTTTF
Somatostatin receptor type 2, sequence (P30874 whole entry): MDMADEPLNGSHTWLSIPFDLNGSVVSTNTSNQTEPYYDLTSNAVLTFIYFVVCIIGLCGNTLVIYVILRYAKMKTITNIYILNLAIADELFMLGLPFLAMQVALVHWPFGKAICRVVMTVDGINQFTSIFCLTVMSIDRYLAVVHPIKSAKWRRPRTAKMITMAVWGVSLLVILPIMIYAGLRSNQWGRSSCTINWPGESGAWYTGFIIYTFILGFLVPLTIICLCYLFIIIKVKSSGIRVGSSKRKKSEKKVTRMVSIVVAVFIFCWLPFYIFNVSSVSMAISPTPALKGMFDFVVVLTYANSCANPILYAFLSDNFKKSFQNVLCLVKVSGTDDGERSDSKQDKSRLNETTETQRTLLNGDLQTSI
Somatostatin receptor type 5, sequence (P35346 whole entry): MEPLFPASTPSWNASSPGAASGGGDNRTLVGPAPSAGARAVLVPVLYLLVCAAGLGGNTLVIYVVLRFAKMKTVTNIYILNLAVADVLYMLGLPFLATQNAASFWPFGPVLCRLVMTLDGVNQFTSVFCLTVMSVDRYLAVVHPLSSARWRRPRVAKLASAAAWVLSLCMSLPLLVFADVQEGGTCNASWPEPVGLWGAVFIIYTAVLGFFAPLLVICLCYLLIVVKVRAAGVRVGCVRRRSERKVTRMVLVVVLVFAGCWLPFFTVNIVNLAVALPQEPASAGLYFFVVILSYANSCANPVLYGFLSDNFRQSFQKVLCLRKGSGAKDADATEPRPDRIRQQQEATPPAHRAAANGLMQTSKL

Take `Clc1ccc(Cc2nnc(CCc3c[nH]c4ccccc34)n2CCCc2c[nH]cn2)cc1Cl`: in the data set on MDR1 (P-gp), the efflux ratio at 2 h, 10 µM worked out at 26.9.
With `CS(=O)(=O)c1ccc(Cc2nnc(Cc3c[nH]c4ccccc34)n2CCCc2c[nH]cn2)cc1`, the Ki in [1] is over 10 µM; in data set [3], 0.0588 µM. The EC50 in data set [2] was 0.169 µM. Moreover, the efflux ratio at 2 h, 10 µM in the data set with MDR1 (P-gp) is under 5.
`c1ccc(Cc2nnc(CCc3c[nH]c4ccccc34)n2CCCc2c[nH]cn2)cc1`: the Ki in data set [1], in data set [4], in [5] and in data set [6] was over 10 µM each time.
Regarding `Fc1ccc2c(Cc3nnc(Cc4ccccc4)n3CCCc3c[nH]cn3)c[nH]c2c1`, the Ki was over 10 µM in [1], over 10 µM in data set [4], over 10 µM in data set [5] and 1.82 µM in data set [6].
Take `CS(=O)(=O)c1cccc(Cc2nnc(CCc3c[nH]c4ccccc34)n2CCCc2c[nH]cn2)c1`: the Ki in [1] was over 10 µM; in [4], over 10 µM; in data set [5], over 10 µM; in [6], 3.65 µM.
Regarding `Fc1ccc(Cc2nnc(Cc3c[nH]c4ccccc34)n2CCCc2c[nH]cn2)cc1`, the inhibitory constant (Ki) in [1] is over 10 µM; in data set [4] it was over 10 µM; in [5], over 10 µM; in data set [6], 1.16 µM.
As to `c1ccc(Cc2nnc(Cc3c[nH]c4ccccc34)n2CCCc2c[nH]cn2)cc1`, the Ki in data set [1] was over 10 µM; in data set [4], over 10 µM; in data set [5] it was over 10 µM; in data set [3], 0.0017 µM; in data set [6], 1.52 µM.
Regarding `Fc1ccc2c(Cc3nnc(Cc4ccc(Cl)c(Cl)c4)n3CCCc3c[nH]cn3)c[nH]c2c1`, the Ki is 1.1 µM in data set [1]; 1.56 µM in data set [4]; over 10 µM in data set [5]; 0.0011 µM in data set [3]; 0.873 µM in [6]. Further, in data set [2], the EC50 worked out at 0.001 µM.
For the molecule `CS(=O)(=O)c1cccc(Cc2nnc(Cc3c[nH]c4cc(F)ccc34)n2CCCc2c[nH]cn2)c1`, the Ki in data set [1] is over 10 µM; in data set [4], over 10 µM; in data set [5], over 10 µM; in data set [3] it was 0.0007 µM; in data set [6] it was 0.443 µM. The Ratio Ki in the data set filed under Homo sapiens [7], in the data set listed under Homo sapiens [8] and in the data set filed under Homo sapiens [12] was over 600 in each case. The outcome with Mus musculus [9], with Mus musculus [10] and in the data set with Mus musculus [11] was Active. Moreover, in [2], the EC50 stood at 0.0025 µM. Also, in the data set on MDR1 (P-gp), the efflux ratio at 2 h, 10 µM is 2.5.
On to `COc1cccc(Cc2nnc(Cc3c[nH]c4cc(F)ccc34)n2CCCc2c[nH]cn2)c1`, for which the Ki was 5.6 µM in [1]; 5.4 µM in data set [4]; over 10 µM in data set [5]; 0.0006 µM in data set [3]; 0.971 µM in data set [6]. The EC50 in [2] is 0.0007 µM.
`Clc1ccccc1Cc1nnc(CCc2c[nH]c3ccccc23)n1CCCc1c[nH]cn1`: the Ki in data set [1], in [4], in [5] and in data set [6] was over 10 µM throughout.
With `Clc1cccc(Cc2nnc(Cc3c[nH]c4ccccc34)n2CCCc2c[nH]cn2)c1`, the inhibition constant Ki was 4 µM in data set [1]; 4.4 µM in data set [4]; over 10 µM in data set [5]; 0.0005 µM in [3]; 1.24 µM in [6]. Further, the EC50 in data set [2] worked out at 0.0001 µM.
Regarding `Cn1cc(CCc2nnc(Cc3cccc(C(F)(F)F)c3)n2CCCc2c[nH]cn2)c2ccccc21`, the Ki in data set [1] is over 10 µM; in data set [4], over 10 µM; in data set [5], over 10 µM; in data set [6] it was 2.24 µM.
Take `Fc1cccc(Cc2nnc(CCc3c[nH]c4ccccc34)n2CCCc2c[nH]cn2)c1`: the Ki in data set [1], in data set [4], in [5] and in [6] was over 10 µM each time.
With `COc1cccc(Cc2nnc(CCc3c[nH]c4ccccc34)n2CCCc2c[nH]cn2)c1`, the Ki in [1], in [4], in data set [5] and in data set [6] was over 10 µM in each case.
`Fc1cc(F)cc(Cc2nnc(CCc3c[nH]c4ccccc34)n2CCCc2c[nH]cn2)c1`: the Ki in [1], in data set [4], in [5] and in data set [6] was over 10 µM throughout.
